Data published in ChEMBL document CHEMBL2010765, “Structure-activity relationship (SAR) development and discovery of potent indole-based inhibitors of the hepatitis C virus (HCV) NS5B polymerase” (J Med Chem, 2012).

Legend:
[1] = system: Hepatitis C virus; assay: Inhibition of HCV subtype 1b NS5B Cdelta21 RNA dependent RNA polymerase expressed in Escherichia coli JM109 assessed as inhibition of [alpha32P]CTP incorporation after 1 hr by scintillation assay; design: species or system Hepatitis C virus subtype 1b; conditions: JM 109, 1 h
[2] = system: Hepatitis C virus; assay: Antiviral activity against HCV infected in human hepatoma cells; assay type: functional, organism-based, Hepacivirus hominis
[3] = AUC (0 to 24 hrs) in rat at 10 mg/kg, po; assay type: ADME, organism-based; design: time < 24 hr, dose 10 mg/kg, route oral; conditions: plasma
[4] = Permeability from apical to basal side of human Caco2 cells; assay type: ADME, cell-based; conditions: Caco-2, read-out: permeability
[5] = Drug uptake in rat liver at 10 mg/kg, po after 6 hrs; assay type: ADME, organism-based; design: dose 10 mg/kg, route oral; conditions: read-out: Drug uptake
Method in brief: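 Rats dosed orally at 10 mg/kg; liver tissue concentration measured 6 h after dosing, reported in ng/g.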

[6] = AUC (0 to 24 hrs) in dog at 2 mg/kg, po; assay type: ADME, organism-based, Canis lupus familiaris; design: time < 24 hr, dose 2 mg/kg, route oral; conditions: plasma
[7] = Clearance in human hepatocytes assessed per million cells; assay type: ADME, cell-based, Hepatocyte; conditions: read-out: CLH
[8] = target: T1, Cytochrome P450 2D6 (Homo sapiens, UniProt P10635); assay: Inhibition of CYP2D6 co-incubated with substrate; assay type: ADME
[9] = target: T2, Cytochrome P450 3A4 (Homo sapiens, UniProt P08684); assay: Inhibition of CYP3A4 co-incubated with substrate; assay type: ADME
[10] = target: T3, Cytochrome P450 2C9 (Homo sapiens, UniProt P11712); assay: Inhibition of CYP2C9 co-incubated with substrate; assay type: ADME
[11] = target: T4, Cytochrome P450 2C19 (Homo sapiens, UniProt P33261); assay: Inhibition of CYP2C19 co-incubated with substrate; assay type: ADME
[12] = target: T1, Cytochrome P450 2D6; assay: Inhibition of CYP2D6 preincubated prior to substrate addition; assay type: ADME
[13] = target: T2, Cytochrome P450 3A4; assay: Inhibition of CYP3A4 preincubated prior to substrate addition; assay type: ADME
[14] = target: T3, Cytochrome P450 2C9; assay: Inhibition of CYP2C9 preincubated prior to substrate addition; assay type: ADME
[15] = target: T4, Cytochrome P450 2C19; assay: Inhibition of CYP2C19 preincubated prior to substrate addition; assay type: ADME
[16] = target: Voltage-gated inwardly rectifying potassium channel KCNH2 (Homo sapiens, UniProt Q12809); assay: Inhibition of human ERG at 10 uM by efflux assay
Sequence of Voltage-gated inwardly rectifying potassium channel KCNH2 (Q12809 whole entry): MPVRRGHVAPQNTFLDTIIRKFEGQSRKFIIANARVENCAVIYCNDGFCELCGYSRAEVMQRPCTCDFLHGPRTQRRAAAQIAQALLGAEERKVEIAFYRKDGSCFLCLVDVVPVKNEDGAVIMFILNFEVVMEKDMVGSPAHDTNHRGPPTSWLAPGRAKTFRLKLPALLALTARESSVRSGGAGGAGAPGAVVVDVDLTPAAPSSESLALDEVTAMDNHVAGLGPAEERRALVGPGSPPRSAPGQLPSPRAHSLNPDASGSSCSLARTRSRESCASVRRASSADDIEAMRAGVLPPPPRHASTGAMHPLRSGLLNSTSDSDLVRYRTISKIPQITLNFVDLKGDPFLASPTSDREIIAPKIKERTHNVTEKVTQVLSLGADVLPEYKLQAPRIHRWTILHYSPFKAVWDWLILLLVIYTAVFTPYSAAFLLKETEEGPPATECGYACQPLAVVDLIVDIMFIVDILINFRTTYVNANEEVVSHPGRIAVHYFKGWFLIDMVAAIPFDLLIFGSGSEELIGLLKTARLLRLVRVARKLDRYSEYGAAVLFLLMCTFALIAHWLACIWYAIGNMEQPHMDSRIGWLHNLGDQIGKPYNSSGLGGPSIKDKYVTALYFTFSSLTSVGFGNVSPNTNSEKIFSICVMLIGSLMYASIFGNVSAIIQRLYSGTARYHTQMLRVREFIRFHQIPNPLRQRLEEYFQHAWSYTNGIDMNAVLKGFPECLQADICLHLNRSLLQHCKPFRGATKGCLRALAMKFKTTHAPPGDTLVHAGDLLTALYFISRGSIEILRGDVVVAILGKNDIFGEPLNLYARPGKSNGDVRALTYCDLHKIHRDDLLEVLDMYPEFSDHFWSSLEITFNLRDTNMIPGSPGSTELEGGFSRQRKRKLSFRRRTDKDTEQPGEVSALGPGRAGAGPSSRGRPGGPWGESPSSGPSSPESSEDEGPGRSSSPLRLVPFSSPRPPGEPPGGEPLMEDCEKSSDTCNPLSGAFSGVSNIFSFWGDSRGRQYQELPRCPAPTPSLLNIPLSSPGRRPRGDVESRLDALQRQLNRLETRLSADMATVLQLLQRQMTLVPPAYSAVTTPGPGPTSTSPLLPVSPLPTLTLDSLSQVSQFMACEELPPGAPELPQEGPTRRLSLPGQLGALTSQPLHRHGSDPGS

T4 sequence (P33261 whole entry): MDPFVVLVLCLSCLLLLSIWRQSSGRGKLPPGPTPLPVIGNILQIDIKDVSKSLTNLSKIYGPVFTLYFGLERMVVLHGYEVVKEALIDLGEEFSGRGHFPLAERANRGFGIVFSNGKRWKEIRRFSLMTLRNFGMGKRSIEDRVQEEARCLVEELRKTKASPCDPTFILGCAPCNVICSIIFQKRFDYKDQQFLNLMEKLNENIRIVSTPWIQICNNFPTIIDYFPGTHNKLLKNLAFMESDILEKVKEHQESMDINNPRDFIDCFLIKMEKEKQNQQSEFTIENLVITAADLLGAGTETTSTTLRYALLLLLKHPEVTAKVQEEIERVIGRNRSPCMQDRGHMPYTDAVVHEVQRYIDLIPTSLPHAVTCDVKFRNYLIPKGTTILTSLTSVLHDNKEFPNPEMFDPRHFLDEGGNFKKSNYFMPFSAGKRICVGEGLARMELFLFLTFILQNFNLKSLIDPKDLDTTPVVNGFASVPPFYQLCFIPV
T1 sequence (P10635 whole entry): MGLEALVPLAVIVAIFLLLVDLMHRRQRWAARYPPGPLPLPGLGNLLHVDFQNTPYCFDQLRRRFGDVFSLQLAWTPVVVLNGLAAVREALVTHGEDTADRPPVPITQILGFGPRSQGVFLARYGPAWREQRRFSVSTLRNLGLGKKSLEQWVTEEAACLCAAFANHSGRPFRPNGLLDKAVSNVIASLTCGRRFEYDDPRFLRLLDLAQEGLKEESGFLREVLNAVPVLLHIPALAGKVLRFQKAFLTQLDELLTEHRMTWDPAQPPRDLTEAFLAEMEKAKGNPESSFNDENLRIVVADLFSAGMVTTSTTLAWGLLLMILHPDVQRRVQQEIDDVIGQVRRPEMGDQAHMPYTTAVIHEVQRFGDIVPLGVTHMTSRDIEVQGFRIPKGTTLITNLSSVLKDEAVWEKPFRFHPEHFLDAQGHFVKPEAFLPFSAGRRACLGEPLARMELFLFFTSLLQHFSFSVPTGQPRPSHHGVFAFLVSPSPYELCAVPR
T3 sequence (P11712 whole entry): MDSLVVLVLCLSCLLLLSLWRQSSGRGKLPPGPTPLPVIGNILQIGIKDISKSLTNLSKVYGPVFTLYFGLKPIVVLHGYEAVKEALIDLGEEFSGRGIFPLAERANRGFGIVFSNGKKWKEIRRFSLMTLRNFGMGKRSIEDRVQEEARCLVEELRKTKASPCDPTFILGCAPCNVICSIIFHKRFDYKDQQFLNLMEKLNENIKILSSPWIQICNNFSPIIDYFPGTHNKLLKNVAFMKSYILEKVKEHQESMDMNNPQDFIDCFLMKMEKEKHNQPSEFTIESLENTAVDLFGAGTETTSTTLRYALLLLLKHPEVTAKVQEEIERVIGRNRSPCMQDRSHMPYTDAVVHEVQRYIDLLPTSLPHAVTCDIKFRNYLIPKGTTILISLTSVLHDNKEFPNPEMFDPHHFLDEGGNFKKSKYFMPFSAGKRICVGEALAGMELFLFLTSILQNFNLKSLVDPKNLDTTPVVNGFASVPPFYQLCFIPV
T2 sequence (P08684 whole entry): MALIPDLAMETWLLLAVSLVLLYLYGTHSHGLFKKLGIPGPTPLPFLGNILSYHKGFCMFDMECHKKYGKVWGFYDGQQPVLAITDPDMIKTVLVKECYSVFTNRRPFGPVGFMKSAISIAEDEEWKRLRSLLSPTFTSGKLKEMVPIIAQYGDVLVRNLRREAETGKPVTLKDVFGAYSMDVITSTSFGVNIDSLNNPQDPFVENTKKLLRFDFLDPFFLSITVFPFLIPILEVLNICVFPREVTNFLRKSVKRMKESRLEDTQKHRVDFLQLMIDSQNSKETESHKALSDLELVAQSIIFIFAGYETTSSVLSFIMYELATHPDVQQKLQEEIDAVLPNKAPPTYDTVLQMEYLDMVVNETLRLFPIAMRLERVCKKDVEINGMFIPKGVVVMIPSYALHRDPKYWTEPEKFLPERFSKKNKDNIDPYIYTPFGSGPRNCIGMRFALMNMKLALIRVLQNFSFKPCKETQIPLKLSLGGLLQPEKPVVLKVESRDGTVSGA

| Structure (SMILES) | IC50 [1] | EC50 [2] | AUC(0-t) at 24 h [3] | further results |
| --- | --- | --- | --- | --- |
| Nc1cc(Cn2c(C(=O)O)c(-c3ccc[nH]c3=O)c3cc(Cl)ccc32)ccn1 | 53 nM | – | – | – |
| O=C(O)c1c(-c2ccc[nH]c2=O)c2cc(C(F)(F)F)ccc2n1Cc1ccc(F)cc1F | 25 nM | 100 nM | – | – |
| Nc1cc(Cn2c(C(=O)O)c(-c3ccc[nH]c3=O)c3cc(C(F)(F)F)ccc32)ccn1 | 17 nM | 100 nM | < 0.1 µM·h | – |
| O=C(O)c1c(-c2ccccc2F)c2cc(Cl)ccc2n1Cc1ccccc1 | – | > 100000 nM | – | – |
| CCOc1ccc2c(c1)c(-c1ccc[nH]c1=O)c(C(=O)O)n2Cc1cc(F)ccc1F | 79 nM | 100 nM | – | – |
| Nc1cc(Cn2c(C(=O)O)c(-c3ccc[nH]c3=O)c3c(Cl)c(Cl)ccc32)ccn1 | 750 nM | 100 nM | – | – |
| Nc1cc(Cn2c(C(=O)O)c(-c3ccc[nH]c3=O)c3c(Br)cccc32)ccn1 | 4000 nM | 100 nM | – | – |
| Nc1cc(Cn2c(C(=O)O)c(-c3ccc[nH]c3=O)c3cc(Cl)c(Cl)cc32)ccn1 | 47 nM | 100 nM | – | – |
| Nc1cc(Cn2c(C(=O)O)c(-c3ccc[nH]c3=O)c3cc(Br)ccc32)ccn1 | 47 nM | 100 nM | – | – |
| Nc1cc(Cn2c(C(=O)O)c(-c3ccc[nH]c3=O)c3cc(-c4cccc(=O)[nH]4)ccc32)ccn1 | 7000 nM | 100 nM | – | – |
| Nc1cc(Cn2c(C(=O)O)c(-c3ccc[nH]c3=O)c3cc(C4CC4)ccc32)ccn1 | 65 nM | 100 nM | – | – |
| CS(=O)(=O)c1ccc2c(c1)c(-c1ccc[nH]c1=O)c(C(=O)O)n2Cc1ccnc(N)c1 | 1400 nM | 100 nM | – | – |
| CC(=O)c1ccc2c(c1)c(-c1ccc[nH]c1=O)c(C(=O)O)n2Cc1ccnc(N)c1 | 330 nM | 100 nM | – | – |
| C#Cc1ccc2c(c1)c(-c1ccc[nH]c1=O)c(C(=O)O)n2Cc1ccnc(N)c1 | 48 nM | 100 nM | – | – |
| Nc1cc(Cn2c(C(=O)O)c(-c3ccc[nH]c3=O)c3cc(O)ccc32)ccn1 | > 20000 nM | 100 nM | – | – |
| Nc1cc(Cn2c(C(=O)O)c(-c3ccc[nH]c3=O)c3cc(OC(F)(F)F)ccc32)ccn1 | 16 nM | 100 nM | – | – |
| COc1ccc(Cn2c(C(=O)O)c(-c3ccc[nH]c3=O)c3cc(C(F)(F)F)ccc32)cc1 | 25 nM | 100 nM | – | – |
| O=C(O)c1c(-c2ccc[nH]c2=O)c2cc(C(F)(F)F)ccc2n1Cc1ccc(OC(F)F)cc1 | 67 nM | 100 nM | – | – |
| Cc1ccc(Cn2c(C(=O)O)c(-c3ccc[nH]c3=O)c3cc(C(F)(F)F)ccc32)c(C)c1 | 16 nM | 100 nM | – | – |
| O=C(O)c1c(-c2ccc[nH]c2=O)c2cc(OC(F)(F)F)ccc2n1Cc1cc(F)ccc1F | 24 nM | 100 nM | – | – |
| CC/C=C/c1ccc2c(c1)c(-c1ccc[nH]c1=O)c(C(=O)O)n2Cc1cc(F)ccc1F | 150 nM | 100 nM | – | – |

Further compounds by falling IC50 [1], results first:

| IC50 [1] | EC50 [2] | AUC(0-t) at 24 h [3] | Structure (SMILES) | further results |
| --- | --- | --- | --- | --- |
| 15 nM | 100 nM | – | COc1ccc2c(c1)c(-c1ccc[nH]c1=O)c(C(=O)O)n2Cc1cc(F)ccc1F | – |
| 10 nM | 200 nM | 11 µM·h | CCS(=O)(=O)NC(=O)c1c(-c2ccc[nH]c2=O)c2cc(C)ccc2n1Cc1cc(F)ccc1F | – |
| 9 nM | 100 nM | – | Cc1ccccc1Cn1c(C(=O)O)c(-c2ccc[nH]c2=O)c2cc(C(F)(F)F)ccc21 | – |
| 9 nM | 100 nM | – | O=C(O)c1c(-c2ccc[nH]c2=O)c2cc(C(F)(F)F)ccc2n1Cc1ccccc1F | – |
| 9 nM | 100 nM | – | CC1(c2ccc3c(c2)c(-c2ccc[nH]c2=O)c(C(=O)O)n3Cc2cc(F)ccc2F)CC1 | – |
| 8 nM | 1100 nM | – | Cc1ccc2c(c1)c(-c1ccc[nH]c1=O)c(C(=O)O)n2Cc1cc(F)ccc1F | – |
| 8 nM | 100 nM | – | O=C(O)c1c(-c2ccc[nH]c2=O)c2cc(CC(F)(F)F)ccc2n1Cc1cc(F)ccc1F | – |
| 8 nM | 100 nM | – | CC(C)(C)c1ccc2c(c1)c(-c1ccc[nH]c1=O)c(C(=O)O)n2Cc1cc(F)ccc1F | – |
| 8 nM | 20 nM | 14 µM·h | Cc1cc2c(-c3ccc[nH]c3=O)c(C(=O)NS(=O)(=O)C3CC3)n(Cc3cc(F)ccc3F)c2cc1F | Papp A→B [4]: 3.5 ×10⁻⁶ cm/s; concentration at 6 h [5]: 5850 ng/g; AUC(0-t) at 24 h [6]: 8 µM·h; hepatocyte CLint [7]: < 1 µL/min/1e6 cells; IC50 [8]: > 20000 nM; IC50 [9]: > 20000 nM; IC50 [10]: > 20000 nM; IC50 [11]: > 20000 nM; IC50 [12]: > 20000 nM; IC50 [13]: > 20000 nM; IC50 [14]: > 20000 nM; IC50 [15]: > 20000 nM; inhibition (INH) [16]: Not Active |
| 7 nM | 100 nM | – | NC(=O)c1ccc(F)c(Cn2c(C(=O)O)c(-c3ccc[nH]c3=O)c3cc(C(F)(F)F)ccc32)c1 | – |
| 7 nM | 490 nM | 22 µM·h | Cc1ccc2c(c1)c(-c1ccc[nH]c1=O)c(C(=O)NS(C)(=O)=O)n2Cc1cc(F)ccc1F | – |
| 7 nM | 90 nM | 6.8 µM·h | Cc1ccc2c(c1)c(-c1ccc[nH]c1=O)c(C(=O)NS(=O)(=O)C(C)C)n2Cc1cc(F)ccc1F | – |
| 7 nM | 230 nM | 0.67 µM·h | O=C(NS(=O)(=O)C1CC1)c1c(-c2ccc[nH]c2=O)c2cc(CC(F)(F)F)ccc2n1Cc1cc(F)ccc1F | – |
| 7 nM | 280 nM | 0.69 µM·h | Cc1cc2c(-c3ccc[nH]c3=O)c(C(=O)NS(=O)(=O)C3CC3)n(Cc3cc(F)ccc3F)c2cc1C(F)(F)F | – |
| 7 nM | 280 nM | – | O=C(NS(=O)(=O)C1CC1)c1c(-c2ccc[nH]c2=O)c2cc(C(F)(F)F)c(F)cc2n1Cc1cc(F)ccc1F | – |
| 6 nM | 90 nM | 9.1 µM·h | Cc1ccc2c(c1)c(-c1ccc[nH]c1=O)c(C(=O)NS(=O)(=O)C1CC1)n2Cc1cc(F)ccc1F | – |
| 6 nM | 150 nM | 72 µM·h | CCc1ccc2c(c1)c(-c1ccc[nH]c1=O)c(C(=O)NS(C)(=O)=O)n2Cc1cc(F)ccc1F | – |
| 6 nM | 80 nM | 4.6 µM·h | CCc1ccc2c(c1)c(-c1ccc[nH]c1=O)c(C(=O)NS(=O)(=O)CC)n2Cc1cc(F)ccc1F | – |
| 6 nM | 50 nM | 8 µM·h | CC(C)(C)c1ccc2c(c1)c(-c1ccc[nH]c1=O)c(C(=O)NS(=O)(=O)C1CC1)n2Cc1cc(F)ccc1F | – |
| 6 nM | 600 nM | 11 µM·h | CC1(c2ccc3c(c2)c(-c2ccc[nH]c2=O)c(C(=O)NS(=O)(=O)C2CC2)n3Cc2cc(F)ccc2F)CC1 | – |
| 5 nM | 100 nM | – | Cc1cccc(Cn2c(C(=O)O)c(-c3ccc[nH]c3=O)c3cc(C(F)(F)F)ccc32)c1F | – |
| 5 nM | 100 nM | 0.8 µM·h | CCc1ccc2c(c1)c(-c1ccc[nH]c1=O)c(C(=O)NS(=O)(=O)C(C)C)n2Cc1cc(F)ccc1F | – |
| 5 nM | 150 nM | – | Cc1cc2c(-c3ccc[nH]c3=O)c(C(=O)NS(=O)(=O)C3CC3)n(Cc3cc(F)ccc3F)c2cc1Cl | – |
| 5 nM | 60 nM | 6.4 µM·h | CCc1cc2c(-c3ccc[nH]c3=O)c(C(=O)NS(=O)(=O)C3CC3)n(Cc3cc(F)ccc3F)c2cc1F | – |
| 4 nM | 100 nM | – | CCc1ccc2c(c1)c(-c1ccc[nH]c1=O)c(C(=O)O)n2Cc1cc(F)ccc1F | – |
| 4 nM | 100 nM | – | O=C(O)c1c(-c2ccc[nH]c2=O)c2cc(C(F)(F)F)ccc2n1Cc1cc(F)ccc1F | – |
| 3 nM | 100 nM | – | O=C(O)c1c(-c2ccc[nH]c2=O)c2cc(Br)ccc2n1Cc1cc(F)ccc1F | – |
| 3 nM | 60 nM | 12 µM·h | CCc1ccc2c(c1)c(-c1ccc[nH]c1=O)c(C(=O)NS(=O)(=O)C1CC1)n2Cc1cc(F)ccc1F | – |
| 3 nM | 50 nM | 4.8 µM·h | O=C(NS(=O)(=O)C1CC1)c1c(-c2ccc[nH]c2=O)c2cc(C(F)(F)F)ccc2n1Cc1cc(F)ccc1F | – |
